Bioassay records as filed in PubChem.
Compounds with a hit are over-represented: about 2.6% of the library has one in this group of screens.
XiGFP reactiv = activators of X-chromosome reactivation in mouse fibroblasts. XiGFP mouse fibroblasts, % GFP-positive cells imaging, 3 d; cells co-treated with 5-aza-dC sensitizer; scaled so ellipticine positive control = 100%. activation, % at 7.58 µM. hit rate 0.055% among 360,000. AID 743238;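 active = mean normalized replicate activation at least 10% and every replicate at or above 10%; inconclusive = only one of the two criteria met; inactive = mean below 10% and not all replicates reach 10%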
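assay system = SV40-immortalized XiGFP fibroblast cells, line 68-5-11 | buffer or medium = DMEM plus 5-aza-dC sensitizer | doses = single-point pinned compound dosing | times = 3-day compound exposure, then 15 min fixation at room temperature | benchmarks = positive control ellipticine, 6 µM final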
Wnt act = activates Wnt/beta-catenin signaling in a reporter cell assay; activator, plate reader; activation, % at 9.35 µM; hit rate 1.2% among 300,000; AID 743398; in the data active = activation above about 30%, passing the limit was not always enough; inconclusive = no clear call, values can overlap the other calls
Vif inh = blocks HIV Vif function | HEK293T cells, Vif self-association by quenched fluorescence, imaging, 24 h | inhibition, % at 7.49 µM | hit rate 0.35% among 340,000 | AID 602346; in the data active = inhibition above about 50%, passing the limit was not always enough; inconclusive = no clear call, values can overlap the other calls; inactive = below about 31%
MITF act = activators of MITF-driven TRPM1 promoter activity in SK-MEL-5 cells. AID 588334. SK-MEL-5 TRPM1-promoter luciferase, 24 h; % of positive control, neutral wells = 0. hit rate 0.75% among 300,000. activation, % at 12.5 µM;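 active = mean activation of at least 80% with every replicate also reaching 80%; inconclusive = mean reaches 80% but some replicate falls short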
esBAF inh = blocks esBAF chromatin remodeling in mouse ES cells; Bmi1-luciferase knock-in reporter, 24 h; 100% = twice the neutral-well signal; reporter increase, % at 12.5 µM; hit rate 2% among 350,000; AID 602393; in the data active = activation above about 40%; inconclusive = no clear call, values can overlap the other calls;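 also: a rise in the Bmi1 reporter signal indicates esBAF inhibition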
Hits are given with their value; i = inactive; ? = inconclusive; nt = no result given.

SMILES | XiGFP reactiv | Wnt act | Vif inh | MITF act | esBAF inh
CN1CCN(C(c2ccccn2)c2cc(Cl)c3cccnc3c2O)CC1 (centres undefined) | i | 58 | i | i | i
Cc1cc(NC(=O)c2ccc(C)o2)no1 | i | i | i | i | i
Cc1ccccc1C1CC(=O)Oc2cc(O)ccc21 (centres undefined) | nt | nt | 63 | i | i
O=C(Nc1ccccc1)c1ccc(-c2ccc([N+](=O)[O-])cc2)o1 | i | i | i | i | i
CCOc1ccc(/C=C2\CCC(C3CCCC3)C2=O)cc1OC (centres undefined) | i | i | i | i | i
CCn1cnc2cc(NC(=O)c3cccs3)ccc21 | i | i | i | 95 | i
CN(C)C(=O)C[C@H]1CC[C@H](NC(=O)NC2CCCCC2)[C@@H](CO)O1 | i | nt | nt | nt | i
CC(=O)c1sc(NC(=O)COc2ccc(Cl)cc2Cl)nc1C | i | i | i | i | 45.0
CS(=O)(=O)Nc1ccc2c(c1)[C@H]1C[C@H](CC(=O)NCC(F)(F)F)O[C@H](CO)[C@H]1O2 | i | nt | nt | nt | i
COc1cc(-c2ccc3oc(-c4ccsc4)cc3c2)cc(OC)c1OC | i | i | i | i | i
O=C(C[C@@H]1CC[C@H](NC(=O)CCN2CCCCC2)[C@@H](CO)O1)Nc1nccs1 | i | nt | nt | nt | i
C[C@H]1CN(C)C(=O)Cc2ccccc2O[C@H]1CN(C)C(=O)OC(C)(C)C | i | nt | nt | nt | nt
CCN1CC(=O)N2[C@@H](CO)[C@H](c3ccc(-c4cccnc4)cc3)[C@@H]2C1 | i | nt | nt | nt | nt
COc1ccc(N(C)C(=O)c2cc3c(s2)-c2c(C)cccc2OC3)c(OC)c1 | i | i | i | i | i
COc1ccc(C2=NNC(c3cccs3)=Nc3ccc(OC)cc32)cc1 | nt | nt | i | i | 64
Cc1cc2oc(=O)cc(CN3CCC(C)CC3)c2cc1Cl | nt | i | nt | i | 58
Cc1ccc(-c2cc3nc4c(c(=O)n3[nH]2)CCCC4)cc1 | nt | i | i | i | i
C[C@@H]1CN([C@@H](C)CO)C(=O)c2cc(NS(C)(=O)=O)ccc2O[C@@H](C)CCCCO[C@H]1CN(C)Cc1ccc(C(=O)O)cc1 | i | nt | nt | nt | i
COc1ccc2sc(N(CCCN(C)C)C(=O)c3ccc(S(=O)(=O)N4CCCc5ccccc54)cc3)nc2c1 | i | i | nt | i | i
C(#Cc1ccc2c(c1)COc1c3ccccc3nn1-2)c1ccccc1 | i | 32 | i | 100 | 63
O=C(/C=C/Nc1cccc(O)c1)c1ccccc1 | nt | 48 | nt | i | i
CC(C)NC(=O)Nc1ccc2c(c1)CC(=O)N([C@H](C)CO)C[C@@H](C)[C@@H](CN(C)S(=O)(=O)c1cn(C)cn1)O2 | i | nt | nt | nt | i
COc1cc2ccccc2cc1C(=O)NC1CCCCC1 | i | i | i | i | 45.5
O=c1[nH]c(-c2ccc(-c3cccc(Cl)c3)o2)nc2ccccc12 | i | ? | i | 104 | 58
CCOc1cccc(C(=O)NC2CCCCC2)c1 | nt | i | i | i | 53
SMILES | XiGFP reactiv | Wnt act | Vif inh | MITF act | esBAF inh
O=C(CCCOC(=O)c1ccc(O)cc1)c1ccccc1 | i | i | i | i | 43
Cc1ccc(N2C(=O)c3cccc4c(N)ccc(c34)C2=O)c2cccnc12 | 115.7 | i | nt | i | i
CC(C)=CC(=O)Nc1ccc(OCc2ccccc2)cc1 | i | 41.4 | i | i | 50.1
CCCNC(=O)N1CC2(CN(C(=O)CC)C2)c2c(n(C)c3cc(OC)ccc23)[C@@H]1CO | i | nt | nt | nt | nt
CCOC(=O)c1c(NC(=O)c2cc(C)oc2C)sc(C(=O)Nc2ccc(Cl)cc2)c1C | nt | 41.7 | nt | i | ?
CCc1c(C)[nH]c(C(=O)OCc2ccccc2)c1C | i | i | i | i | nt
OCCc1ccc(-c2ccc(Cl)cc2)o1 | nt | i | i | i | 52
Oc1ccc(/C=N/Nc2ccccc2)cc1 | i | i | i | i | i
C=CCn1cccc(C(=O)Nc2ccc(C)cc2)c1=O | i | i | i | nt | i
c1cncc(CSc2ccc(-c3ccc4c(c3)OCO4)nn2)c1 | i | 32 | i | i | 49
CN(C(=O)c1cc(COc2c(F)cccc2F)on1)C1CCOC1 (centres undefined) | i | i | i | i | i
Nc1ccc(C#Cc2ccc3sc4ccccc4c(=O)c3c2)cc1 | i | i | i | i | 43
COc1ccc(CCNC(=O)c2coc3ccccc3c2=O)cc1OC | i | i | i | i | i
Cc1ccc(N(C(=O)CNC(=O)c2ccco2)C(C(=O)NCC2CCCO2)c2ccccc2)cc1C (centres undefined) | i | i | 53 | nt | i
